In ChEMBL document CHEMBL3739379, “Anti-Candida activity and cytotoxicity of a large library of new N-substituted-1,3-thiazolidin-4-one derivatives” (Eur J Med Chem, 2016):

Tests used:
Type in all cases: functional
Staphylococcus aureus = assay: Antibacterial activity against Staphylococcus aureus after 18 to 22 hrs by broth microdilution method
Procedure, shortened: (§1)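 Broth microdilution per NCCLS in Mueller-Hinton II broth; isolates subcultured for purity. Compounds dissolved in DMSO, serial dilutions 256 to 0.5 µg/mL; inoculum 10^5/mL. Controls: organism without compound, medium only. Incubation 18 to 22 h at 35 °C. MIC is the lowest concentration giving complete growth inhibition, read by unaided eye.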

Staphylococcus warneri = assay: Antibacterial activity against Staphylococcus warneri after 18 to 22 hrs by broth microdilution method; procedure, shortened: as §1
Enterococcus faecalis = assay: Antibacterial activity against […] faecalis after 18 to 22 hrs by broth microdilution method; procedure, shortened: as §1
[1] = system: Staphylococcus haemolyticus; assay: Antibacterial activity against Staphylococcus haemolyticus after 18 to 22 hrs by broth microdilution method; procedure, shortened: as §1
Escherichia coli = assay: Antibacterial activity against Escherichia coli at after 18 to 22 hrs by broth microdilution method; procedure, shortened: as §1
Proteus mirabilis = assay: Antibacterial activity against Proteus mirabilis after 18 to 22 hrs by broth microdilution method; procedure, shortened: as §1
Enterobacter sp. = assay: Antibacterial activity against Enterobacter sp. after 18 to 22 hrs by broth microdilution method; procedure, shortened: as §1
Klebsiella oxytoca = assay: Antibacterial activity against Klebsiella oxytoca after 18 to 22 hrs by broth microdilution method; procedure, shortened: as §1
Candida albicans = assay: Antifungal activity against Candida albicans clinical isolate after 24 hrs by sabouraud dextrose broth based microdilution method
Procedure, shortened: (§2)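 Clinical isolates identified by conventional methods and subcultured for purity. Broth microdilution per NCCLS in Sabouraud dextrose broth; compounds dissolved in DMSO and serially diluted; inoculum 10^3/mL. Controls: fungi without compound, medium only. Incubated 24 h at 37 °C. MIC is the lowest concentration with complete growth inhibition by unaided eye. Values are geometric means over isolates per species.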

Nakaseomyces glabratus = assay: Antifungal activity against Candida glabrata clinical isolate after 24 hrs by sabouraud dextrose broth based microdilution method; procedure, shortened: as §2
Candida tropicalis = assay: Antifungal activity against Candida tropicalis clinical isolate after 24 hrs by sabouraud dextrose broth based microdilution method; procedure, shortened: as §2
Pichia kudriavzevii = assay: Antifungal activity against Candida krusei clinical isolate after 24 hrs by sabouraud dextrose broth based microdilution method; procedure, shortened: as §2
Candida parapsilosis = assay: Antifungal activity against Candida parapsilosis clinical isolate after 24 hrs by sabouraud dextrose broth based microdilution method; conditions: Lodderomyces parapsilosis; procedure, shortened: as §2
[Candida] sake = Antifungal activity against Candida sake clinical isolate after 24 hrs by sabouraud dextrose broth based microdilution method; conditions: Fermentozyma sake; procedure, shortened: as §2

Measured: MIC

O=C1c2ccccc2C(=O)N1CN1C(=O)CS/C1=N\N=C\c1ccc2c(c1)OCO2
128 µg/mL: Candida parapsilosis | [Candida] sake
32 µg/mL: Pichia kudriavzevii
8 µg/mL: Candida albicans | Nakaseomyces glabratus | Candida tropicalis
> 256 µg/mL: all other assays above

C/C(=N\N=C1/SCC(=O)N1Cc1cccc2ccccc12)c1cccs1
2 µg/mL: Candida albicans | Candida tropicalis | [Candida] sake
16 µg/mL: Pichia kudriavzevii | Candida parapsilosis
8 µg/mL: Nakaseomyces glabratus
> 256 µg/mL: all other assays above

CC1CC/C(=N\N=C2/SCC(=O)N2Cc2cccc3ccccc23)C1 (stereo not given)
2 µg/mL: Candida albicans
16 µg/mL: Nakaseomyces glabratus
64 µg/mL: Candida parapsilosis
256 µg/mL: Pichia kudriavzevii | [Candida] sake
128 µg/mL: Candida tropicalis
> 256 µg/mL: all other assays above

CC(C)=N/N=C1\SCC(=O)N1Cc1cccc2ccccc12
2 µg/mL: Candida tropicalis | Pichia kudriavzevii | Candida parapsilosis | [Candida] sake
4 µg/mL: Candida albicans | Nakaseomyces glabratus
> 256 µg/mL: all other assays above

O=C1CS/C(=N\N=C2CCCCCC2)N1Cc1cccc2ccccc12
8 µg/mL: Candida albicans | Candida tropicalis
4 µg/mL: Pichia kudriavzevii | Candida parapsilosis | [Candida] sake
16 µg/mL: Nakaseomyces glabratus
> 256 µg/mL: all other assays above

C=CCC/C(C)=N/N=C1\SCC(=O)N1Cc1ccc([N+](=O)[O-])cc1
32 µg/mL: Pichia kudriavzevii | Candida parapsilosis
8 µg/mL: Nakaseomyces glabratus | Candida tropicalis | [Candida] sake
4 µg/mL: Candida albicans
> 256 µg/mL: all other assays above

C/C(=N\N=C1/SCC(=O)N1Cc1cccc2ccccc12)c1ccccc1
32 µg/mL: Pichia kudriavzevii | Candida parapsilosis
8 µg/mL: Nakaseomyces glabratus | [Candida] sake
2 µg/mL: Candida albicans | Candida tropicalis
> 256 µg/mL: all other assays above

O=C1CS/C(=N\N=C2CCCCCCC2)N1Cc1ccc([N+](=O)[O-])cc1
4 µg/mL: Candida albicans
16 µg/mL: Nakaseomyces glabratus | Pichia kudriavzevii | Candida parapsilosis | [Candida] sake
8 µg/mL: Candida tropicalis
> 256 µg/mL: all other assays above

C/C(=N\N=C1/SCC(=O)N1Cc1ccc([N+](=O)[O-])cc1)C1CCCCC1
32 µg/mL: Candida tropicalis | Candida parapsilosis | [Candida] sake
16 µg/mL: Nakaseomyces glabratus
4 µg/mL: Candida albicans
2 µg/mL: Pichia kudriavzevii
> 256 µg/mL: all other assays above

C=CCC/C(C)=N/N=C1\SCC(=O)N1CN1C(=O)c2ccccc2C1=O
8 µg/mL: [Candida] sake
128 µg/mL: Candida parapsilosis
32 µg/mL: Nakaseomyces glabratus | Pichia kudriavzevii
4 µg/mL: Candida albicans | Candida tropicalis
> 256 µg/mL: all other assays above

C/C(=N\N=C1/SCC(=O)N1CN1C(=O)c2ccccc2C1=O)c1ccco1
16 µg/mL: Nakaseomyces glabratus
256 µg/mL: Candida albicans | Pichia kudriavzevii | Candida parapsilosis | [Candida] sake
128 µg/mL: Candida tropicalis
> 256 µg/mL: all other assays above

O=C1c2ccccc2C(=O)N1CN1C(=O)CS/C1=N\N=C1CCCCCC1
16 µg/mL: Nakaseomyces glabratus | Pichia kudriavzevii | [Candida] sake
32 µg/mL: Candida tropicalis
4 µg/mL: Candida albicans | Candida parapsilosis
> 256 µg/mL: all other assays above

CCCC/C(CC)=N/N=C1\SCC(=O)N1Cc1ccc([N+](=O)[O-])cc1
16 µg/mL: Pichia kudriavzevii | Candida parapsilosis
8 µg/mL: Nakaseomyces glabratus
2 µg/mL: Candida albicans | Candida tropicalis | [Candida] sake
> 256 µg/mL: all other assays above

O=C1c2ccccc2C(=O)N1CN1C(=O)CS/C1=N\N=C1CCCCC1
32 µg/mL: [Candida] sake
8 µg/mL: Candida albicans | Candida tropicalis | Candida parapsilosis
16 µg/mL: Nakaseomyces glabratus | Pichia kudriavzevii
> 256 µg/mL: all other assays above

O=C1c2ccccc2C(=O)N1CN1C(=O)CS/C1=N\N=C\c1cccnc1
32 µg/mL: [Candida] sake
8 µg/mL: Nakaseomyces glabratus | Pichia kudriavzevii
256 µg/mL: Candida albicans
16 µg/mL: Candida tropicalis | Candida parapsilosis
> 256 µg/mL: all other assays above
